# From ChEMBL document CHEMBL4425094, “Novel Benzo[a]quinolizidine Analogs Induce Cancer Cell Death through Paraptosis and Apoptosis” (J Med Chem, 2016)
# Active and inactive are the calls of the source. No cut-off for these calls is given here.
# Legend:
# [1] = tested on: PC-3M; experiment: Antiproliferation activity against human PC3M-lluc-C6 cells xenografted in athymic Balb/c mouse assessed as decrease in cell viability at 15 mg/kg, ip administered every 2 days for 18 days by Ki-67 staining based microscopic analysis; assay type: functional, organism-based
# How it was run: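 Male BALB/c-nu mice, 6 weeks old, each given 5 × 10^6 PC3M-luc-C6 cells subcutaneously in the right anterior flank. At ~0.1 cm3 tumor, groups of n = 5 received 15 mg/kg i.p. every 2 days. Docetaxel 15 mg/kg was the positive control. Tumor tissue stained with H&E or anti-Ki67 (1:500) overnight at 4 °C, HRP/DAB, hematoxylin counterstain, examined by microscopy.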
# [2] = tested on: PC-3; experiment: Induction of cell cycle arrest in human PC3 cells assessed as accumulation in S phase at 0.5 uM after 24 hrs by […]propidium iodide based flow cytometric analysis (reference value: 21 to 31.6 %); assay type: functional
# [3] = tested on: RWPE-1; experiment: Cytotoxicity against human RWPE1 cells assessed as cell growth inhibition after 24 hrs by MTT assay; assay type: cell-based; conditions: RWPE-1, 24 h
# How it was run: (§1)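 Cells seeded 24 h in RPMI 1640 + 10% FBS. RWPE-1 was kept in K-SFM with bovine pituitary extract and EGF. Cells then exposed to compounds for 24 h at 37 °C, 5% CO2, with DMSO vehicle and docetaxel as positive control. MTT added for 4 h, absorbance read at 570 nm. Triplicate runs, IC50 reported as mean of three experiments.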
# [4] = tested on: PC-3M; experiment: Induction of immature autophagy i in human PC3M-lluc-C6 cells xenografted in athymic Balb/c mouse assessed as increase in p62 protein levels at 15 mg/kg, ip administered every 2 days for 18 days by Western blot and immunohistochemical staining method; assay type: functional, organism-based
# How it was run: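 Male athymic BALB/c-nu mice (6 weeks) carried subcutaneous right-flank PC3M-luc-C6 xenografts (5 × 10^6 cells). At ~0.1 cm3 they were grouped (n = 5) and given 15 mg/kg i.p. suspension every 2 days; placebo and docetaxel 15 mg/kg were controls. Tumors were analyzed by Western blot and by immunohistochemistry (anti-LC3 1:800, anti-p62 1:500, overnight 4 °C, HRP/DAB, hematoxylin counterstain).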
# [5] = tested on: PC-3; experiment: Induction of apoptosis in human PC3 cells assessed as late apoptotic cells at 0.5 uM after 24 hrs by Annexin V-FITC/propidium iodide based flow cytometric analysis (reference value: 1.1 %); assay type: functional
# How it was run: (§2)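 PC3 cells exposed to 0.5, 1 or 2 μM for 24 h, then stained with Annexin V-FITC and PI and analyzed by FACSCalibur flow cytometry. Populations assigned as necrotic (Annexin V−/PI+), late apoptotic (double positive), normal (Annexin V−/PI−) and early apoptotic (Annexin V+/PI−). DMSO vehicle control.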
# [6] = tested on: PC-3; experiment: Induction of cell cycle arrest in human PC3 cells assessed as accumulation in G2 phase at 1 uM after 24 hrs by […]propidium iodide based flow cytometric analysis (reference value: 16.3 to 25 %); assay type: functional
# [7] = molecular target: T1, Eukaryotic translation initiation factor 2-alpha kinase 3 (Homo sapiens) (UniProt Q9NZJ5); experiment: Activation of PERK phosphorylation in human PC3 cells after 24 hrs by Western blot analysis; assay type: cell-based
# T1 sequence (whole entry): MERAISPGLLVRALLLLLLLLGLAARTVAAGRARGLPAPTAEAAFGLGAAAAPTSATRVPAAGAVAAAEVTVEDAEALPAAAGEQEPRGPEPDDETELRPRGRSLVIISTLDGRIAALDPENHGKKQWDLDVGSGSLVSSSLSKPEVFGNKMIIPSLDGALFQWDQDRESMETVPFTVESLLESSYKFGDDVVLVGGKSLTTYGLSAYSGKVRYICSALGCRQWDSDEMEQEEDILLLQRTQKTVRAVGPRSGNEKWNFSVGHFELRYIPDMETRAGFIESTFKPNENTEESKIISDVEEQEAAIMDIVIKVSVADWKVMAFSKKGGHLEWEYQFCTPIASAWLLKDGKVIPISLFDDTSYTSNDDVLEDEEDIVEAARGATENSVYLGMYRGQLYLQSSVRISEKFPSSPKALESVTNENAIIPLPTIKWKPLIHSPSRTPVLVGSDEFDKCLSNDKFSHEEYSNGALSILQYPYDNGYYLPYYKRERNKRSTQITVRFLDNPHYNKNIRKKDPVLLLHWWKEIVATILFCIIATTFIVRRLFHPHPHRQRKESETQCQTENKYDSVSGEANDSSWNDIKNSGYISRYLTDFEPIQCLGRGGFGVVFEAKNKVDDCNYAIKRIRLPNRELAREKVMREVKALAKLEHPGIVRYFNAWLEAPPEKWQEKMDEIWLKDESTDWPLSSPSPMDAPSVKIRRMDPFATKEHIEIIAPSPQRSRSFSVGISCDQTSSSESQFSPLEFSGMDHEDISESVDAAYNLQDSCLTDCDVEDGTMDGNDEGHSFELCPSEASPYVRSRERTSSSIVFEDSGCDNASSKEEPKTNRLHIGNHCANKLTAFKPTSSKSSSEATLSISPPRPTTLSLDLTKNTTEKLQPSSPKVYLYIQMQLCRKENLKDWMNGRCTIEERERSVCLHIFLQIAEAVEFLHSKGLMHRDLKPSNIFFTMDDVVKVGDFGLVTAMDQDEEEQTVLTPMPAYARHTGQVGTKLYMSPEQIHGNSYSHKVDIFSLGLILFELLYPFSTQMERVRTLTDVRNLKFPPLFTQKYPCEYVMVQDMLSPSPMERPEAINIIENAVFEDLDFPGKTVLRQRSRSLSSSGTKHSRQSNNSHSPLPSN
# How it was run: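 PC3 cells in RPMI 1640 with 10% FBS, treated with compound for timed intervals. DMSO vehicle control. Lysis in RIPA buffer, 40 μg protein per lane on SDS-PAGE, transfer to nitrocellulose. Primary antibodies overnight at 4 °C, HRP-secondary 45 min, ECL detection. GAPDH or β-actin used as loading control.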
# [8] = tested on: PC-3; experiment: Induction of vacuolization in human PC3 cells in presence of AcT-D after 24 hrs by phase-contrast microscopic analysis; assay type: functional, cell-based
# How it was run: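 PC3 cells pretreated with 10 μM actinomycin D or 5 μM cycloheximide, then treated with agent for 24 h. Vacuolization imaged by phase-contrast microscopy; viability by MTT.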
# [9] = tested on: PC-3; experiment: Induction of autophagy in human PC3 cells assessed as upregulation of LC3 expression after 24 hrs by Western blot analysis; assay type: functional, cell-based
# How it was run: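 PC3 cells in RPMI 1640 with 10% FBS, treated at 50−70% confluence for a time course up to 24 h; DMSO vehicle control. Lysed in RIPA buffer; 40 μg protein run on SDS-PAGE, transferred to nitrocellulose, primary antibody overnight at 4 °C, HRP secondary 45 min, ECL detection. GAPDH or β-actin loading control.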
# [10] = tested on: PC-3; experiment: Induction of apoptosis in human PC3 cells after 24 hrs by Annexin V-FITC/propidium iodide based flow cytometric analysis; assay type: functional, cell-based; how it was run: as §2
# [11] = tested on: MCF7; experiment: Cytotoxicity against human MCF7 cells assessed as cell growth inhibition after 24 hrs by MTT assay; assay type: functional, cell-based; conditions: MCF7, 24 h; how it was run: as §1
smiles,measurement,setting,value
Cc1cc(C)cc(COc2cc3c(cc2OCc2cc(C)cc(C)c2)[C@@H]2C[C@H](O)C[C@@H](C)N2CC3)c1 (racemic),inhibition,[1],Active
same,Activity,[2],16.1 - 21.3%
same,IC50,[3],5060 nM
same,Activity,[4],Active
same,Activity,[5],1.2%
same,Activity,[6],11.9 - 14.5%
same,Activity,[7],Active
same,Activity,[8],inactive
same,Activity,[9],Active
same,Activity,[10],Dose-dependent effect
same,IC50,[11],510 nM
